According to ChEMBL document CHEMBL4411315, “Discovery of Novel Dual Histone Deacetylase and Mammalian Target of Rapamycin Target Inhibitors as a Promising Strategy for Cancer Therapy” (J Med Chem, 2019):

Tests used:
MV4-11 [1] = assay: Induction of apoptosis in human MV4-11 cells assessed as necrotic cells at 10 nM after 48 hrs by Annexin V-FITC/propidium iodide staining-based flow cytometric analysis (reference value: 0.17%); type: functional
MV4-11 [2] = assay: Induction of apoptosis in human MV4-11 cells assessed as late apoptotic cells at 10 nM after 48 hrs by Annexin V-FITC/propidium iodide staining-based flow cytometric analysis (reference value: 5.03%); type: functional
MV4-11 [3] = assay: Cell cycle arrest in human MV4-11 cells assessed as accumulation at G2/M phase at 5 nM after 24 hrs by propidium iodide/RNase staining-based FACS analysis (reference value: 18.79%); type: functional
MM1.S [4] = assay: Antitumor activity against human MM1S cells xenografted in NOD/SCID mouse assessed as tumor growth inhibition at 10 mg/kg, iv administered every 2 days for 5 days and measured every 2 days post last dose by caliper method relative to control; type: functional; conditions: read-out: TGI
How it was run: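 MM1S xenografts were made with 10^7 cells in 100 μL serum-free RPMI 1640, injected s.c. into the right flank of female NOD/SCID mice aged 5-6 weeks. Mice were randomized at 100-200 mm3, 6 per group. Dosing was i.v. every 2 days in saline with 2.5% DMSO and 10% cyclodextrin at pH 9. Tumours were measured by caliper every 2 days (volume = length × width² × 0.5) and weighed at the end.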

[5] = target: Protein deacetylase HDAC6 (Homo sapiens) (UniProt Q9UBN7); assay: Inhibition of HDAC6 in human MV4-11 cells assessed as increase in alpha-tubulin acetylation after 6 hrs by Western blot analysis; type: cell-based
How it was run: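 MV4-11 cells treated 6 h at 0.01, 0.1 or 1 μM. Whole-cell protein extracted in RIPA buffer and quantified by BCA. 30 μg protein run on SDS-PAGE and transferred to PVDF. Blocked 1 h in 5% milk, primary antibody overnight at 4 °C, HRP secondary 1 h, ECL detection. Acetyl-histone H3 and acetyl-α-tubulin probed, with GAPDH as loading control.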

MM1.S [6] = assay: Induction of apoptosis in human MM1S cells assessed as late apoptotic cells at 160 nM after 48 hrs by Annexin V-FITC/propidium iodide staining-based flow cytometric analysis (reference value: 0.42%); type: functional
MM1.S [7] = assay: Induction of apoptosis in human MM1S cells assessed as viable cells at 10 nM after 48 hrs by Annexin V-FITC/propidium iodide staining-based flow cytometric analysis (reference value: 98.9%); type: functional; conditions: read-out: Activity
MV4-11 [8] = assay: Induction of apoptosis in human MV4-11 cells assessed as viable cells at 320 nM after 48 hrs by Annexin V-FITC/propidium iodide staining-based flow cytometric analysis (reference value: 84.1%); type: functional; conditions: MV4-11, 48 h, read-out: Activity
MM1.S [9] = assay: Cell cycle arrest in human MM1S cells assessed as accumulation at G0/G1 phase at 5 nM after 24 hrs by propidium iodide/RNase staining-based FACS analysis (reference value: 49.22%); type: functional
MM1.S [10] = assay: Induction of apoptosis in human MM1S cells assessed as necrotic cells at 20 nM after 48 hrs by Annexin V-FITC/propidium iodide staining-based flow cytometric analysis (reference value: 0.32%); type: functional
MM1.S [11] = assay: Antiproliferative activity against human MM1S cells after 72 hrs by MTT assay; type: functional, cell-based
MV4-11 [12] = assay: Cell cycle arrest in human MV4-11 cells assessed as accumulation at G0/G1 phase at 2.5 nM after 24 hrs by propidium iodide/RNase staining-based FACS analysis (reference value: 44.79%); type: functional
MM1.S [13] = assay: Induction of apoptosis in human MM1S cells assessed as late apoptotic cells at 320 nM after 48 hrs by Annexin V-FITC/propidium iodide staining-based flow cytometric analysis (reference value: 0.42%); type: functional
MM1.S [14] = assay: Cell cycle arrest in human MM1S cells assessed as accumulation at G2/M phase at 1.25 nM after 24 hrs by propidium iodide/RNase staining-based FACS analysis (reference value: 26.29%); type: functional
Histone deacetylase 9 = Histone deacetylase 9 (Homo sapiens, UniProt Q9UKV0); assay: Inhibition of recombinant full length C-terminal His-tagged human HDAC9 expressed in baculovirus expression system using Ac-peptide-AMC as substrate preincubated for 15 mins followed by substrate addition and measured after 1 hr by fluorescence assay
MV4-11 [15] = assay: Induction of apoptosis in human MV4-11 cells assessed as early apoptotic cells at 40 nM after 48 hrs by Annexin V-FITC/propidium iodide staining-based flow cytometric analysis (reference value: 10.7%); type: functional
MV4-11 [16] = assay: Induction of apoptosis in human MV4-11 cells assessed as early apoptotic cells at 160 nM after 48 hrs by Annexin V-FITC/propidium iodide staining-based flow cytometric analysis (reference value: 10.7%); type: functional
MV4-11 [17] = assay: Induction of apoptosis in human MV4-11 cells assessed as necrotic cells at 80 nM after 48 hrs by Annexin V-FITC/propidium iodide staining-based flow cytometric analysis (reference value: 0.17%); type: functional
Histone deacetylase 5 = Histone deacetylase 5 (Homo sapiens, UniProt Q9UQL6); assay: Inhibition of recombinant full length N-terminal GST-tagged human HDAC5 expressed in baculovirus expression system using Ac-peptide-AMC as substrate preincubated for 15 mins followed by substrate addition and measured after 1 hr by fluorescence assay
MV4-11 [18] = assay: Cell cycle arrest in human MV4-11 cells assessed as accumulation at G2/M phase at 1.25 nM after 24 hrs by propidium iodide/RNase staining-based FACS analysis (reference value: 18.79%); type: functional
Histone deacetylase 2 = Histone deacetylase 2 (Homo sapiens, UniProt Q92769); assay: Inhibition of recombinant full length human HDAC2 expressed in baculovirus expression system using Ac-peptide-AMC as substrate preincubated for 15 mins followed by substrate addition and measured after 1 hr by fluorescence assay
[19] = Toxicity against NOD/SCID mouse xenografted with human MM1S cells assessed as effect on body weight at 20 mg/kg, iv administered every 2 days for 5 days; type: organism-based; conditions: in vivo
How it was run: (§1)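 Female NOD/SCID mice, 5-6 weeks old, received 10^7 MM1S cells in 100 μL serum-free RPMI 1640 s.c. into the right flank. At 100-200 mm3 tumours they were randomised, 6 mice per group. Tumours were measured by caliper every 2 days. At the end, tumours were excised and weighed. Survivors are reported per group.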

[20] = Toxicity against NOD/SCID mouse xenografted with human MM1S cells assessed as effect on body weight at 10 mg/kg, iv administered every 2 days for 5 days; type: organism-based; conditions: in vivo; how it was run: as §1
MM1.S [21] = assay: Induction of apoptosis in human MM1S cells assessed as late apoptotic cells at 40 nM after 48 hrs by Annexin V-FITC/propidium iodide staining-based flow cytometric analysis (reference value: 0.42%); type: functional
MV4-11 [22] = assay: Induction of apoptosis in human MV4-11 cells assessed as viable cells at 40 nM after 48 hrs by Annexin V-FITC/propidium iodide staining-based flow cytometric analysis (reference value: 84.1%); type: functional; conditions: MV4-11, 48 h, read-out: Activity
MV4-11 [23] = assay: Induction of apoptosis in human MV4-11 cells assessed as late apoptotic cells at 320 nM after 48 hrs by Annexin V-FITC/propidium iodide staining-based flow cytometric analysis (reference value: 5.03%); type: functional
[24] = Toxicity against NOD/SCID mouse xenografted with human MM1S cells assessed as mouse survival at 10 mg/kg, iv administered every 2 days for 5 days; type: organism-based; conditions: in vivo; how it was run: as §1

Sequence of Histone deacetylase 2 (Q92769 whole entry): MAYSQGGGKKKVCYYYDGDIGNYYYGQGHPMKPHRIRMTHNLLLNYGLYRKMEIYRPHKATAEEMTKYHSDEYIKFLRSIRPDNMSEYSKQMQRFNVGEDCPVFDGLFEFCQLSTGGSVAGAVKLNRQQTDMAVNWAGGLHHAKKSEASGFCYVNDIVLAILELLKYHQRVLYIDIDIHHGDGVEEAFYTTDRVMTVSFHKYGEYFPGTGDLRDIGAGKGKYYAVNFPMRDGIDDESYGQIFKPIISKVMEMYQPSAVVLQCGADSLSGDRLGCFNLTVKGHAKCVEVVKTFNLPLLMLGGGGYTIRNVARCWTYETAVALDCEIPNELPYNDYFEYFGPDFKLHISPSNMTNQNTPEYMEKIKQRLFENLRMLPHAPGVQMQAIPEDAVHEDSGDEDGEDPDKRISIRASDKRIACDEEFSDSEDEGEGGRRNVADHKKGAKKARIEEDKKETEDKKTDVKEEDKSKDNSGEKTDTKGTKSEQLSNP
Sequence of Histone deacetylase 5 (Q9UQL6 whole entry): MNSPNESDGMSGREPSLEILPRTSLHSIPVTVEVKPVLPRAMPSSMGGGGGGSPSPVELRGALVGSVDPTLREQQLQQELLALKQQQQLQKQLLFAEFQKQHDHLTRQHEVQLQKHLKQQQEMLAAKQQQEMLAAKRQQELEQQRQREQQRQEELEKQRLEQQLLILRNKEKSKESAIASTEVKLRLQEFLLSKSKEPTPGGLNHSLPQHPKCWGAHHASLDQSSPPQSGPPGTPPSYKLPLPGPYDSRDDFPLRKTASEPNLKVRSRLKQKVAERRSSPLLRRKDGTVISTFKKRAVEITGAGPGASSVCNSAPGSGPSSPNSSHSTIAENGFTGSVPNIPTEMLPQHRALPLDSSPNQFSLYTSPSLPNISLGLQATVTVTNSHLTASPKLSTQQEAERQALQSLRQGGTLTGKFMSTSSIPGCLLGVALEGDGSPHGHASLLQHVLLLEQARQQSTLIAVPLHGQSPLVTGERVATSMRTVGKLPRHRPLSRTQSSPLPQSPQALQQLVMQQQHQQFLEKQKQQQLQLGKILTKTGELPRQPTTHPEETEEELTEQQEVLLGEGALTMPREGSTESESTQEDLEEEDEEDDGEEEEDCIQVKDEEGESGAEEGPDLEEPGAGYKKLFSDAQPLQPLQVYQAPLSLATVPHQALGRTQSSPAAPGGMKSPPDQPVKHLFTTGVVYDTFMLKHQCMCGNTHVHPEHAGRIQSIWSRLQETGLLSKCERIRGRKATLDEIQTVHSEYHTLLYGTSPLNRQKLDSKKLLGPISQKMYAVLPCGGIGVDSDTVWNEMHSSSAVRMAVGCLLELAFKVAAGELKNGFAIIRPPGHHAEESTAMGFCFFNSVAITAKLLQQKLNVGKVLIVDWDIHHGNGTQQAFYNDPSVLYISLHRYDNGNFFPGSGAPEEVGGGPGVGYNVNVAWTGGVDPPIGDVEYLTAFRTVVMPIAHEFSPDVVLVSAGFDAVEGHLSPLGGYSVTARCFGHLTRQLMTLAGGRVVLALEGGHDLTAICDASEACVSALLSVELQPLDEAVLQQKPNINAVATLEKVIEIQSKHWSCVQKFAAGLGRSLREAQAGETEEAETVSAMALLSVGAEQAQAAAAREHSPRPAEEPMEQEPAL
Sequence of Histone deacetylase 9 (Q9UKV0 whole entry): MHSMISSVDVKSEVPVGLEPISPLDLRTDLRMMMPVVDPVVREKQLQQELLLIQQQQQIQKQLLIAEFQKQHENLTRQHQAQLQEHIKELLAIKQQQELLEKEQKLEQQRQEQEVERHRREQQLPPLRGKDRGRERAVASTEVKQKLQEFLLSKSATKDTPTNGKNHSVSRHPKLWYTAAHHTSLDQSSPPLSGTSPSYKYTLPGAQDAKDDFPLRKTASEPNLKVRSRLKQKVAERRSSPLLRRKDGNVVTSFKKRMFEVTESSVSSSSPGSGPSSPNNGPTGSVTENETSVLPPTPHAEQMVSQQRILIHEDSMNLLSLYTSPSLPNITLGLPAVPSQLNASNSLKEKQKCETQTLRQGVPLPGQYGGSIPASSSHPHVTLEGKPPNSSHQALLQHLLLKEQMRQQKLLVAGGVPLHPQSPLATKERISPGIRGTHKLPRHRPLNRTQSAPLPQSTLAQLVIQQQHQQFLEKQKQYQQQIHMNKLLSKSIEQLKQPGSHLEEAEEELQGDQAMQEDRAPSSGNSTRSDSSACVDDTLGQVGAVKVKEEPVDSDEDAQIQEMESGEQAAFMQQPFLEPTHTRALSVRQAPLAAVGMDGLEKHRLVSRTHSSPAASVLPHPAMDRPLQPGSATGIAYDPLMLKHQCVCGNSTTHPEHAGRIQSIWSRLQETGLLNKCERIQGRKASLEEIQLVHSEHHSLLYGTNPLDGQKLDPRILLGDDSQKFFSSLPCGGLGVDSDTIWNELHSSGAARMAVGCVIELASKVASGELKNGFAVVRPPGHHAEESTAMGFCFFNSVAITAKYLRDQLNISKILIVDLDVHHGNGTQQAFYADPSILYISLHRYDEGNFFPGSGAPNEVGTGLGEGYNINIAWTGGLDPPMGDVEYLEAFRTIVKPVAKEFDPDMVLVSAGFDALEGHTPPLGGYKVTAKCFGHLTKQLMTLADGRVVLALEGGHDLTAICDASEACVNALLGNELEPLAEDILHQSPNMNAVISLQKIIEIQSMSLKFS
Sequence of Protein deacetylase HDAC6 (Homo sapiens) (Q9UBN7 whole entry): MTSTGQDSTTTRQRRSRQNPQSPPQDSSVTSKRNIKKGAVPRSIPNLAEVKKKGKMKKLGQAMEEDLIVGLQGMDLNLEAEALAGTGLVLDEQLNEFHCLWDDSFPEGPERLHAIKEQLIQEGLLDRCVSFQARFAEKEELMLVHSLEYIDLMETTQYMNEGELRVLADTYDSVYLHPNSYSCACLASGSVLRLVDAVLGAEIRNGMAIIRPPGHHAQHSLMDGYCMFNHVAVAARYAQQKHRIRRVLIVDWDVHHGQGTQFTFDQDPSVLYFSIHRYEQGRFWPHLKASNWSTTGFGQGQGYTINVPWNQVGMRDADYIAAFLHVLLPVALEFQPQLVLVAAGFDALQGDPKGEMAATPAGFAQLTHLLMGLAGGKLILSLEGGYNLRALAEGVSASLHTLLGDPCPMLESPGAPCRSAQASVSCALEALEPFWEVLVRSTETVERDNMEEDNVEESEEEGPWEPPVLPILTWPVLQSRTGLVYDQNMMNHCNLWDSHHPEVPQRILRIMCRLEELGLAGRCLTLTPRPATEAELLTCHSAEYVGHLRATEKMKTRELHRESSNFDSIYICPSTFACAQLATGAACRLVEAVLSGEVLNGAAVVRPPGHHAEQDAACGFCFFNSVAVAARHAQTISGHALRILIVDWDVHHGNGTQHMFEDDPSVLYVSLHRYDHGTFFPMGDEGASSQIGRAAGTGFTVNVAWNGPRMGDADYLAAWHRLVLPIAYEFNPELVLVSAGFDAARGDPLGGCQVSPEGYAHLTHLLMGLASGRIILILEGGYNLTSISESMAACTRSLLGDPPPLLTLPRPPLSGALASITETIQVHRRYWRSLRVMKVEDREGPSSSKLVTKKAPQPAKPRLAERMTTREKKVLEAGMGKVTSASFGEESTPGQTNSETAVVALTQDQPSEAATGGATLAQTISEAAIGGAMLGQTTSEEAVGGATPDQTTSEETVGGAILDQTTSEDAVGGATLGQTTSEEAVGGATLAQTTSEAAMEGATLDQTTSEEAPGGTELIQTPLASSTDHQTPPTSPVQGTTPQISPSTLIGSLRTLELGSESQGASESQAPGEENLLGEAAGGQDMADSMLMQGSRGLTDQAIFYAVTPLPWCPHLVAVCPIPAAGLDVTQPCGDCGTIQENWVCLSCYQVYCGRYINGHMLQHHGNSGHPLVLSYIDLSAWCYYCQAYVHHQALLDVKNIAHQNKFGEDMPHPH

C[C@@H]1CN(C(=O)Nc2ccc(-c3nc(N4CCOCC4)c4cnn(CCCCCCC(=O)NO)c4n3)cc2)CCO1
Activity (MV4-11 [1]): 0.14% | Activity (MV4-11 [2]): 9.91% | Activity (MV4-11 [3]): 13.99% | inhibition in vivo at 10 mg/kg (MM1.S [4]): 48.1% | inhibition [5]: Dose-dependent effect | Activity (MM1.S [6]): 63.3% | viability at 0.01 µM (MM1.S [7]): 95.1% | viability at 0.32 µM (MV4-11 [8]): 2.57% | Activity (MM1.S [9]): 57.95% | Activity (MM1.S [10]): 1.05% | IC50 (MM1.S [11]): 7.3 nM | Activity (MV4-11 [12]): 48.03% | Activity (MM1.S [13]): 62% | Activity (MM1.S [14]): 24.1% | IC50 (Histone deacetylase 9): > 1000 nM | Activity (MV4-11 [15]): 37.4% | Activity (MV4-11 [16]): 34.7% | Activity (MV4-11 [17]): 1.86% | IC50 (Histone deacetylase 5): > 1000 nM | Activity (MV4-11 [18]): 18.99% | IC50 (Histone deacetylase 2): 0.61 nM | Activity [19]: Non-Toxic | Activity [20]: Non-Toxic | Activity (MM1.S [21]): 23% | viability at 0.04 µM (MV4-11 [22]): 2.99% | Activity (MV4-11 [23]): 68.3% | Activity [24]: Non-Toxic
